Hits are enriched below; roughly 3.5% of the tested compounds scored in any of these assays.
MrgX1 agonist = activates human MrgX1 receptor signaling | B-score at 10 µM | AID 588627 | MrgX1-HEK293 cells, Fluo-4 calcium fluorescence, agonist mode; active compounds read high | 310,000 compounds, 0.44% hits;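 active means calcium response B-score plate-corrected fluorescence ratio at least 3 library SD, with starting fluorescence B-score inside 5 SD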
Target sequence (Q96LB2 whole entry, looked up): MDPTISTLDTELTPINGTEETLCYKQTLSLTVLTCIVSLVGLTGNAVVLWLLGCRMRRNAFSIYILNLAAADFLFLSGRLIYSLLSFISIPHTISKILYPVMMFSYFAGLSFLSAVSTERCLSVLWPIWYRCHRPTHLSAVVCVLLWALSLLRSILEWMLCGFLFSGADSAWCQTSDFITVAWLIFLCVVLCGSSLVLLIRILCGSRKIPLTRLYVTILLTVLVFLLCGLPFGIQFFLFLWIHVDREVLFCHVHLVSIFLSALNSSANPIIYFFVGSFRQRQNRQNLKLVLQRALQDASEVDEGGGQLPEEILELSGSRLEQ
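Material: MrgX1-expressing HEK293 cells; input: 15,000 cells per well; doses: test compound given as first of three sequential additions; schedule: overnight plating before 1 h dye loading; technique: Fluo-4 NW calcium-flux fluorescence, kinetic read; evaluation: baseline-normalised fluorescence change ratio, B-scored; control set: plate-wise positive and negative controls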
RGS4 block = inhibitors of human RGS4 | P49798 | HEK293 M3R/RGS4 inducible, Fluo-4 calcium flux; active compounds read high; triggered by carbachol at its EC20 | B-score at 10 µM | 310,000 compounds, 0.45% hits | AID 463165;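 active means B-score, a plate-corrected calcium signal, over three deviations above library mean, with baseline fluorescence within five deviations of library mean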;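 further: RGS4 expression induced by doxycycline in cells with stable M3 receptor; B-score is computed from the integrated fluorescence ratio over baseline after carbachol; higher B-score means a larger calcium signal and so more RGS4 inhibition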
Target sequence (P49798 whole entry, looked up): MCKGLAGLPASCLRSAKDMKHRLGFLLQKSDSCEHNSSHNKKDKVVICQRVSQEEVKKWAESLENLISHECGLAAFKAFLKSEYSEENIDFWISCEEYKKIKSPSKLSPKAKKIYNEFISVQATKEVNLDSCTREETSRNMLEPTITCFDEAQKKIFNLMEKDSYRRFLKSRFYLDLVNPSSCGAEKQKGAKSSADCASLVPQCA
RGS4 pot = potentiators or activators of RGS4; HEK293 M3R/inducible RGS4, carbachol calcium flux Fluo4; active compounds read low; 310,000 compounds, 0.92% hits; B-score at 10 µM;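 active means B-score of the integrated calcium signal more than 4 SD below the library mean, with starting fluorescence not abnormally high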;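 further: negative B-score means reduced calcium response which marks RGS4 activation or potentiation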
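Material: Inducible-RGS4 HEK293 cells carrying M3 receptor; also added: carbachol at ECmax as muscarinic agonist stimulus; incubation: compound preincubation 20 min at room temperature before agonist; signal: Fluo4-AM (2 µM) calcium-flux fluorescence, kinetic read; measure: integrated calcium ratio converted to B score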
MrgX1 antagonist = blocks BAM8-22 activation of human MrgX1 receptor. Q96LB2. MRGX1-HEK293 calcium flux, Fluo-4, BAM8-22 antagonism; active compounds read low. B-score at 10 µM. 310,000 compounds, 1.3% hits;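 active means calcium-response B-score plate-corrected more than 3 library SD below zero, starting fluorescence within 5 deviations, no agonist response on first addition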;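 further: peak minus trough fluorescence over baseline after final BAM8-22 challenge near maximal dose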
MrgX1 allo act = allosterically activates human MrgX1 receptor signaling; MrgX1-HEK293, Fluo-4 calcium flux, FDSS; active compounds read high; AID 588675; 310,000 compounds, 0.63% hits; B-score at 10 µM;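 active means plate-corrected calcium response at least 3 library SD above typical, normal starting fluorescence, not activating the receptor alone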;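 further: compound read alongside a low EC10 to EC30 dose of BAM8-22 agonist; peak minus trough fluorescence over baseline measured at the second addition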
MrgX1 ag confirm = confirmation of human MrgX1 receptor agonists; activation, % at 10 µM; MrgX1-HEK293, Fluo-4 calcium fluorescence, FDSS; shares compounds with MrgX1 agonist; AID 602412; 600 compounds, 78% hits;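 active means calcium signal rise, corrected for plate position, at least 3 library SD high, with starting brightness within 5 such deviations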
MrgX1 allo conf = confirmation of human MrgX1 receptor positive allosteric modulators; shares compounds with MrgX1 allo act; MrgX1-HEK293, Fluo-4 calcium fluorescence, FDSS; activation (ratio percentage), % at 10 µM; 1,200 compounds, 13% hits; AID 602413;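 active means ratio at least 3 SD above the weak peptide control, stable starting fluorescence, no direct agonism earlier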;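 further: compound followed by low BAM8-22 agonist challenge near EC20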
MrgX1 ant reconf = human MrgX1 receptor antagonism, re-confirmation screen | shares compounds with MrgX1 antagonist | MrgX1-HEK293, BAM8-22 calcium flux, Fluo-4; active compounds read low | remaining BAM8-22 calcium response % of control (active compounds read low), % at 10 µM | 2,300 compounds, 19% hits | AID 602420;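 active means remaining agonist calcium response no higher than 100% minus 3 SD of agonist-only control wells, with starting fluorescence near control levels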;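 further: agonist BAM8-22 given at a near maximal EC90 to ECmax level; peak minus minimum fluorescence divided by baseline after agonist addition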
HEK293 Ca flux = activity in parental HEK293 cells lacking MrgX1. Fluo-4 calcium fluorescence, FDSS. fluorescence ratio F(max-min)/F0 at 10 µM. AID 624111. 4,000 compounds, 2% hits. shares compounds with MrgX1 antagonist;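 active means duplicate-averaged calcium fluorescence ratio at least three times the standard deviation of buffer wells, a nonspecific response in parental cells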
HEK293 Ca counter = MrgX1 allosteric activator counter-screen hit in parental HEK293 cells; shares compounds with MrgX1 antagonist; parental HEK293 calcium flux, Fluo-4 fluorescence ratio; active compounds read high; fluorescence ratio F(max-min)/F0 at 10 µM; 4,000 compounds, 0.4% hits; AID 624114;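 active means calcium fluorescence ratio, averaged over duplicates, at least 3 SD of the buffer-well ratio, meaning a nonspecific response in receptor-free cells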;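 further: untransfected parental HEK293 lacking MrgX1 used as counterscreen for MrgX1 allosteric activators; fluorescence change taken during the second addition on a kinetic imager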
HEK293 Ca cntr2 = MrgX1 activator counter-screen hit in parental HEK293 cells; shares compounds with MrgX1 antagonist; Fluo-4 calcium fluorescence (FDSS); active compounds read high; fluorescence ratio F(max-min)/F0 at 10 µM; 4,000 compounds, 8.7% hits; AID 624115;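 active means calcium fluorescence ratio at least three times the spread of buffer wells, meaning a non-specific response in parental cells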
The depositor's hits bear a star; i = inactive; x = no result given; ! = not confirmed by another sample.

SMILES	MrgX1 agonist	RGS4 block	RGS4 pot	MrgX1 antagonist	MrgX1 allo act	MrgX1 allo conf	HEK293 Ca flux	HEK293 Ca counter	HEK293 Ca cntr2	others
CCOC(=O)C1=C(N)Oc2cc(C)oc(=O)c2C12C(=O)N1c3c(cccc32)C(C)=CC1(C)C (stereo unspecified)	i	i	i	i	9.2*	i	i	i	87*
COc1ccc(Cn2c(O)c(/C=N/NC(=O)c3ccncc3)c(=O)[nH]c2=O)cc1	i	i	i	i	i	x	x	x	x
COc1ccccc1N1C(=O)NC(=O)/C(=C\c2cnn(-c3ccccc3)c2)C1=O	i	i	i	i	i	x	x	x	x
C=CCN1C(=O)C2(C(C(=O)OCC)=C(N)Oc3ccccc32)c2c1c1ccccc1oc2=O (stereo unspecified)	i	i	i	i	24*	33%*	i	i	i
O=c1[nH]c(=S)n(-c2ccc(Cl)cc2)c(O)c1/C=N/N1CCOCC1	i	i	i	i	i	x	x	x	x
Cc1c(C(=O)N2CCC3(CC2)OCCO3)oc2ccc(S(=O)(=O)N3CCOCC3)cc12	i	i	i	-4.5*	i	x	i	i	i	MrgX1 ant reconf=i
C[CH2][Hg][S]c1ccccc1C(=O)O	i	x	x	i	6.5*	i	i	i	i
O=C1C2CCN(CC2)C1Cc1ccc(OCc2ccccc2)cc1 (stereo unspecified)	i	i	i	i	i	x	x	x	x
CCOC(=O)/C(CCCN(CC)CC)=N\O	i	i	i	i	i	x	x	x	x
CCCCCn1c(=O)c(C(=O)NCCc2ccccc2)c(O)c2ccccc21	i	i	i	-8.2*	7.6*	i	i	i	i	MrgX1 ant reconf=i
CC1OC(C[N+](C)(C)C)CC1O (stereo unspecified)	80*	x	x	i	i	x	i	i	104*	MrgX1 ag confirm=502%*
Cc1cccc(N2C(=O)NC(=O)/C(=C/c3ccc(-c4ccc(C(=O)O)c(Cl)c4)o3)C2=O)c1	i	i	i	i	i	x	x	x	x
CN1C(=O)C(C2c3ccccc3C(=O)N2Cc2ccc([N+](=O)[O-])cc2)C(=O)N(C)C1=O (stereo unspecified)	i	i	i	i	i	x	x	x	x
COc1cc(OC)c([C@H]2C=C(C)[C@H]3C[C@@H]2C3(C)C)c(OC)c1	i	i	i	i	i	x	x	x	x
O=[N+]([O-])c1ccc(NC2CCCC2)c2ccncc12	i	i	i	i	i	x	x	x	x
Cc1c(C(=O)N2CCC3(CC2)OCCO3)oc2ccccc12	i	i	i	i	i	x	x	x	x
COc1cccc(Oc2c(C)oc3cc(OC(=O)N(C)C)ccc3c2=O)c1	i	i	i	i	i	x	x	x	x
O=C(CCCN1CCC2(CC1)C(=O)NCN2c1ccccc1)c1ccc(F)cc1	76*	i	i	i	i	x	i	i	99*	MrgX1 ag confirm=542%*
COc1ccc(CC2C(=O)N(C)C(=O)N(C)C2=O)c(OC)c1	i	i	i	i	i	x	x	x	x
C#CCOC(=O)C1=CCCN(C)C1	90*	x	x	i	i	x	i	i	54*	MrgX1 ag confirm=281%*
O=C(c1cccn2c(=O)c3cc(Br)ccc3nc12)N1CCC2(CC1)OCCO2	i	i	i	i	i	x	x	x	x
CN1C(=O)C(=Cc2ccccc2OCc2ccccc2Cl)C(=O)N(C)C1=O	i	i	i	i	i	x	x	x	x
CCOC(=O)C1=C(N)Oc2c(c(=O)oc3ccccc23)C12C(=O)N(C)c1ccccc12 (stereo unspecified)	i	i	i	i	8.5*	16%*	i	i	i
COc1cccc(N2C(=O)NC(=O)/C(=C/c3ccc4c(c3)Cc3ccccc3-4)C2=O)c1	i	i	i	i	i	x	x	x	x
O=C(CN1CC(c2ccccc2)CC1=O)Nc1ccc(F)cc1 (stereo unspecified)	i	i	i	-10*	i	x	i	i	i	MrgX1 ant reconf=i
SMILES	MrgX1 agonist	RGS4 block	RGS4 pot	MrgX1 antagonist	MrgX1 allo act	MrgX1 allo conf	HEK293 Ca flux	HEK293 Ca counter	HEK293 Ca cntr2	others
COc1ccc(C(=O)CN2CCOCC2)cc1F	i	i	i	-5.2*	i	x	i	i	i	MrgX1 ant reconf=i
COc1ccc(C(=O)c2nc3ccccc3n2C(C)C)cc1	i	i	i	i	6.5*	i	i	i	i
C=CCN1CCc2cccc3c2[C@H]1Cc1ccc(O)c(O)c1-3	i	i	i	i	8.1*	i	i	i	i
O=C1CCCN1CC#CCN1CCCC1	52*	i	i	i	i	x	i	i	49*	MrgX1 ag confirm=226%*
CCOCCCn1c(N)c(C(=O)Nc2sc3c(c2C(=O)OC)CCCC3)c2nc3ccccc3nc21	i	i	i	i	i	x	x	x	x
CCCCCn1c(=O)c(C(=O)NCc2ccc(Cl)cc2)c(O)c2ccccc21	i	i	i	i	8.8*	i	i	49*	i
O=c1c2ccccc2nc(-c2ccoc2)n1-c1ccccc1	i	i	i	i	i	x	x	x	x
COc1cccc(C2(C#N)CCN(C)CC2)c1	i	i	i	i	6.5*	i	i	i	i
O=C(c1csc2c1CCCCC2)N1CCC2(CC1)OCCO2	i	i	i	i	i	x	x	x	x
CC(C)(C)c1ccc(O)c(CN2CCN(c3ccccc3)CC2)c1	i	i	i	-9.3*	i	x	i	i	i	MrgX1 ant reconf=i
COc1ccc(C(=O)c2nc3ccccc3n2C(C)C)cc1OC	i	i	i	i	i	x	x	x	x
CC1=CC2/C=C(\C)CCC(O)C(O)/C=C/C(=O)C23C(=O)NC(CC(C)C)C3C1C (stereo unspecified)	i	i	i	i	i	x	x	x	x
CCOC(=O)C(O)(c1ccc(N(C)C(=O)c2ccc(Cl)c(Cl)c2)cc1)C(F)(F)F (stereo unspecified)	i	i	i	i	i	x	x	x	x
CCCCn1c(O)c(C(C)=NCc2cc(OC)cc(OC)c2)c(=O)[nH]c1=O	i	i	i	-6.8*	i	x	i	i	i	MrgX1 ant reconf=i

Screens (PubChem)
